Reference: ChEMBL document CHEMBL4428088, “Synthesis and evaluation of 6-pyrazoylamido-3N-substituted azabicyclo[3,1,0]hexane derivatives as T-type calcium channel inhibitors for treatment of neuropathic pain” (Bioorg Med Chem, 2016)
The source made the active and inactive calls. The rule behind the calls is not given here.

Columns and labels:
[1] = target: CYP2C19 (Homo sapiens, UniProt P33261); test: Inhibition of human CYP2C19 expressed in baculosomes assessed as remaining activity using fluorogenic substrate after 15 mins in presence of NADPH by fluorescence assay; type: ADME; parameters: concentration or dose not given beside the values; conditions: recombinant human CYP2C19 in baculosomes, probe fluorogenic substrate, read-out: Activity
Summary of the method: (§1)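 Vivid CYP450 fluorescence assay for CYP2D6, 2C9, 2C19 and 3A4. Compound was preincubated with baculosome Master Pre-Mix and regeneration system for 15 min at 37 °C. The reaction was started with Vivid substrate plus NADPH and read on a fluorescence plate reader. Values are % remaining activity, in triplicate.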

[2] = target: Voltage-gated inwardly rectifying potassium channel KCNH2 (Homo sapiens, UniProt Q12809); test: Inhibition of human ERG expressed in CHO-K1 cells by whole cell patch clamp method; type: cell-based
[3] = target: CYP2C9 (Homo sapiens, UniProt P11712); test: Inhibition of human CYP2C9 expressed in baculosomes assessed as remaining activity using fluorogenic substrate after 15 mins in presence of NADPH by fluorescence assay; type: ADME; parameters: concentration or dose not given beside the values; conditions: recombinant human CYP2C9 in baculosomes, probe fluorogenic substrate, read-out: Activity; summary of the method: as §1
[4] = target: CYP3A4 (Homo sapiens, UniProt P08684); test: Inhibition of human CYP3A4 expressed in baculosomes assessed as remaining activity using fluorogenic substrate after 15 mins in presence of NADPH by fluorescence assay; type: ADME; parameters: concentration or dose not given beside the values; conditions: recombinant human CYP3A4 in baculosomes, probe fluorogenic substrate, read-out: Activity; summary of the method: as §1
[5] = target: CYP2D6 (Homo sapiens, UniProt P10635); test: Inhibition of human CYP2D6 expressed in baculosomes assessed as remaining activity using fluorogenic substrate after 15 mins in presence of NADPH by fluorescence assay; type: ADME; parameters: concentration or dose not given beside the values; conditions: recombinant human CYP2D6 in baculosomes, probe fluorogenic substrate, read-out: Activity; summary of the method: as §1
[6] = Mean residence time in rat at 10 mg/kg, iv; type: ADME, organism-based; conditions: in vivo
[7] = Oral bioavailability in rat at 10 mg/kg; type: ADME, organism-based; conditions: in vivo
[8] = AUClast in rat at 10 mg/kg, po; type: ADME, organism-based; parameters: dose 10 mg/kg, route oral, time 0 - last; conditions: in vivo
[9] = Clearance in rat at 10 mg/kg, iv; type: ADME, organism-based; conditions: in vivo
[10] = Tmax in rat at 10 mg/kg, po; type: ADME, organism-based; conditions: in vivo
[11] = Cmax in rat at 10 mg/kg, po; type: ADME, organism-based; parameters: dose 10 mg/kg, route oral; conditions: in vivo
[12] = AUC (0 to infinity) in rat at 10 mg/kg, iv; type: ADME, organism-based; parameters: dose 10 mg/kg, time infinity, route intravenous; conditions: in vivo
[13] = system: Rattus norvegicus; test: Antiallodynic activity in rat model of spinal nerve ligation-induced neuropathic pain assessed as […] for paw withdrawal at 100 mg/kg, po administered on day 14 after ligation surgery and measured 3 to 5 hrs post dose by Von Frey filaments based method; type: functional, organism-based
Summary of the method: (§2)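 Spinal nerve ligation rats were dosed orally at 100 mg/kg 14 days after surgery, with gabapentin 100 mg/kg as reference (n = 5 test, n = 4 gabapentin). Mechanical and cold allodynia were tested 1, 3 and 5 h post dose. Significance versus pre-dose value by paired t-test.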

[14] = system: Rattus norvegicus; test: Antiallodynic activity in rat model of spinal nerve ligation-induced neuropathic pain assessed as reduction in cold allodynia by measuring paw withdrawal in response to acetone application at 100 mg/kg, po administered on day 14 after ligation surgery measured 1 to 5 hrs post dose relative to gabapentin; type: functional; summary of the method: as §2
[15] = AUClast in rat at 10 mg/kg, iv; type: ADME, organism-based; parameters: dose 10 mg/kg, time 0 - last, route intravenous; conditions: in vivo
[16] = Ratio of drug level in rat brain to plasma at 10 mg/kg, iv at 2 hrs; type: ADME, organism-based; conditions: brain and plasma, read-out: BPR
[17] = AUC (0 to infinity) in rat at 10 mg/kg, po; type: ADME, organism-based; parameters: dose 10 mg/kg, route oral, time infinity; conditions: in vivo
[18] = Ratio of drug level in rat brain to plasma at 10 mg/kg, po at 2 hrs; type: ADME, organism-based; conditions: brain and plasma, read-out: BPR
[19] = target: T1, Voltage-dependent T-type calcium channel subunit alpha-1H (Homo sapiens, UniProt O95180); test: Inhibition of T-type alpha1H channel (unknown origin) expressed in HEK293 cells after 3 mins by patch clamp assay; type: cell-based
[20] = target: T2, Voltage-dependent T-type calcium channel subunit alpha-1G (Homo sapiens, UniProt O43497); test: Inhibition of T-type alpha1G channel (unknown origin) expressed in HEK293 cells at 10 uM by fluorescence-based HTS assay; type: cell-based
Summary of the method: (§3)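 FDSS6000 fluorescence-based HTS assay in HEK293 cells expressing Cav3.1 (α1G) or Cav3.2 (α1H), read as % inhibition.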

[21] = target: T1, Voltage-dependent T-type calcium channel subunit alpha-1H; test: Inhibition of T-type alpha1H channel (unknown origin) expressed in HEK293 cells at 10 uM by fluorescence-based HTS assay; type: cell-based; summary of the method: as §3
[22] = Metabolic stability in human liver microsomes assessed as parent compound remaining after 30 mins in presence of NADPH by LC-MS/MS analysis; type: ADME, Microsome; conditions: read-out: Stability
Summary of the method: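 Pooled human liver microsomes were incubated at 37 °C with compound in potassium phosphate buffer and 1.2 mM NADPH for 30 min. The reaction was stopped with cold acetonitrile containing internal standard, centrifuged, and the supernatant analysed by LC-MS/MS.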

[23] = target: T2, Voltage-dependent T-type calcium channel subunit alpha-1G; test: Inhibition of T-type alpha1G channel (unknown origin) by whole cell patch clamp method
Summary of the method: (§4)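 Whole-cell patch clamp recording. T-type α1G and α1H IC50 values (±SD) were taken from dose-response curves.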

[24] = target: Voltage-dependent N-type calcium channel subunit alpha-1B (Homo sapiens) (UniProt Q00975); test: Inhibition of N-type calcium channel (unknown origin) at 10 uM by whole cell patch clamp method
[25] = target: T1, Voltage-dependent T-type calcium channel subunit alpha-1H; test: Inhibition of T-type alpha1H channel (unknown origin) by whole cell patch clamp method; summary of the method: as §4

T1 sequence (O95180 whole entry): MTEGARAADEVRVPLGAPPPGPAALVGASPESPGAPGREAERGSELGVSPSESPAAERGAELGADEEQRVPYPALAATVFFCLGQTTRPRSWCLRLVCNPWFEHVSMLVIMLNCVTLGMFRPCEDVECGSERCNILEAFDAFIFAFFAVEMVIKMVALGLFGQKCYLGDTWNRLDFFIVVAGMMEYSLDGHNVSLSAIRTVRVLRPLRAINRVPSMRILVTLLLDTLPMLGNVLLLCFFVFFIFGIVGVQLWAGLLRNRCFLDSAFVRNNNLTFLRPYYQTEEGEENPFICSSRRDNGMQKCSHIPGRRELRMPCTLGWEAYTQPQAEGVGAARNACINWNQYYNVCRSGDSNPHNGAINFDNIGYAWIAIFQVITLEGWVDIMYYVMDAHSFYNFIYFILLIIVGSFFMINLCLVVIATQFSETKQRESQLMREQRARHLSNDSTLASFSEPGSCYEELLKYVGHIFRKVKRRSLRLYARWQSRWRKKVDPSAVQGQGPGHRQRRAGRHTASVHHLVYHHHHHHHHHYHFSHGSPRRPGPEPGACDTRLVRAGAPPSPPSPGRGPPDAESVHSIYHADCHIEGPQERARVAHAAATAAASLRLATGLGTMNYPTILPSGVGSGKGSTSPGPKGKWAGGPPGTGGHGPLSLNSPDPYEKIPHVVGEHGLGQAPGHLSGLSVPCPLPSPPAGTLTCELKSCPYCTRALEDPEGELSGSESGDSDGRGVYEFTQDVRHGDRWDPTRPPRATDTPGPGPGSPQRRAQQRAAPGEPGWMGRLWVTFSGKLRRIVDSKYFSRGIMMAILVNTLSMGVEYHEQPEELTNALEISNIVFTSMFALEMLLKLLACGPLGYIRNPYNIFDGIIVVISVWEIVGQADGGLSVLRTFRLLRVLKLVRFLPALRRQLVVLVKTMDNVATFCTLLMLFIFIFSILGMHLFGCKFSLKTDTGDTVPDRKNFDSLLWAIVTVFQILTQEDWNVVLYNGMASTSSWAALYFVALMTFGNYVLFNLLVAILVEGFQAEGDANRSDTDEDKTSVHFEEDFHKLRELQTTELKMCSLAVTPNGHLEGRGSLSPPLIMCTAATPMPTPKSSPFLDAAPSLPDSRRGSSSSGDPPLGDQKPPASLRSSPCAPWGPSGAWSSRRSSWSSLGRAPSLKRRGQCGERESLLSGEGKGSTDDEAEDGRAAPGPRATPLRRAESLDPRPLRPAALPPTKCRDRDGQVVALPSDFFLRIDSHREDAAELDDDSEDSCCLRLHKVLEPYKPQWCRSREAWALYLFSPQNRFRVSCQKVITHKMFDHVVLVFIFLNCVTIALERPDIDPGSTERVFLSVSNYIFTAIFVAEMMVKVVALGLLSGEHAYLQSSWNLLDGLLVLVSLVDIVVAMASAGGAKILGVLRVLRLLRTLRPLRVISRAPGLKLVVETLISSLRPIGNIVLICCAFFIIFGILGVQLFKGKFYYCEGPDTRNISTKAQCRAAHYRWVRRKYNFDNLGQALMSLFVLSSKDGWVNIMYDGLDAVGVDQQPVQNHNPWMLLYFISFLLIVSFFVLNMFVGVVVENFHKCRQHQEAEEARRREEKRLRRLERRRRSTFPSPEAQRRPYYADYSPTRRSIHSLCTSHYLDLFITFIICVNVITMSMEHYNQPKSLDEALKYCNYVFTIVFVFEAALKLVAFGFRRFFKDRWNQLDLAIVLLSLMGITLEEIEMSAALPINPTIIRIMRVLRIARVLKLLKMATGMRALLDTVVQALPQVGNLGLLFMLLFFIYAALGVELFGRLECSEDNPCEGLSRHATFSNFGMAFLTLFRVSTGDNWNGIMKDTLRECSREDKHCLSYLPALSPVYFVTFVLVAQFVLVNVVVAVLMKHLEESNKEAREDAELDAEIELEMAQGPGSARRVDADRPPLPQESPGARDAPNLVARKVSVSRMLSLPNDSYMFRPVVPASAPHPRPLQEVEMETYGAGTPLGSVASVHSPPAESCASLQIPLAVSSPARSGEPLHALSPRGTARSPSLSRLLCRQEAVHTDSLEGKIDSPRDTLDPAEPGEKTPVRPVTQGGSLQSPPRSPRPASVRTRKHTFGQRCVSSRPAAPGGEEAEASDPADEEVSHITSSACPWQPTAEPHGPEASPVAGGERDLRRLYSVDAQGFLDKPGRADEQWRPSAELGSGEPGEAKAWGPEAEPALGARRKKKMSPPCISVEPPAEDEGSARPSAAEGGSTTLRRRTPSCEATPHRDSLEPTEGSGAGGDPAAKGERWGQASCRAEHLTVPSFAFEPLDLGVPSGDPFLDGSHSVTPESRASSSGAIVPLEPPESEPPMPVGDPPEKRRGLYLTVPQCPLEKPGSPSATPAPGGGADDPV
Sequence of Voltage-gated inwardly rectifying potassium channel KCNH2 (Q12809 whole entry): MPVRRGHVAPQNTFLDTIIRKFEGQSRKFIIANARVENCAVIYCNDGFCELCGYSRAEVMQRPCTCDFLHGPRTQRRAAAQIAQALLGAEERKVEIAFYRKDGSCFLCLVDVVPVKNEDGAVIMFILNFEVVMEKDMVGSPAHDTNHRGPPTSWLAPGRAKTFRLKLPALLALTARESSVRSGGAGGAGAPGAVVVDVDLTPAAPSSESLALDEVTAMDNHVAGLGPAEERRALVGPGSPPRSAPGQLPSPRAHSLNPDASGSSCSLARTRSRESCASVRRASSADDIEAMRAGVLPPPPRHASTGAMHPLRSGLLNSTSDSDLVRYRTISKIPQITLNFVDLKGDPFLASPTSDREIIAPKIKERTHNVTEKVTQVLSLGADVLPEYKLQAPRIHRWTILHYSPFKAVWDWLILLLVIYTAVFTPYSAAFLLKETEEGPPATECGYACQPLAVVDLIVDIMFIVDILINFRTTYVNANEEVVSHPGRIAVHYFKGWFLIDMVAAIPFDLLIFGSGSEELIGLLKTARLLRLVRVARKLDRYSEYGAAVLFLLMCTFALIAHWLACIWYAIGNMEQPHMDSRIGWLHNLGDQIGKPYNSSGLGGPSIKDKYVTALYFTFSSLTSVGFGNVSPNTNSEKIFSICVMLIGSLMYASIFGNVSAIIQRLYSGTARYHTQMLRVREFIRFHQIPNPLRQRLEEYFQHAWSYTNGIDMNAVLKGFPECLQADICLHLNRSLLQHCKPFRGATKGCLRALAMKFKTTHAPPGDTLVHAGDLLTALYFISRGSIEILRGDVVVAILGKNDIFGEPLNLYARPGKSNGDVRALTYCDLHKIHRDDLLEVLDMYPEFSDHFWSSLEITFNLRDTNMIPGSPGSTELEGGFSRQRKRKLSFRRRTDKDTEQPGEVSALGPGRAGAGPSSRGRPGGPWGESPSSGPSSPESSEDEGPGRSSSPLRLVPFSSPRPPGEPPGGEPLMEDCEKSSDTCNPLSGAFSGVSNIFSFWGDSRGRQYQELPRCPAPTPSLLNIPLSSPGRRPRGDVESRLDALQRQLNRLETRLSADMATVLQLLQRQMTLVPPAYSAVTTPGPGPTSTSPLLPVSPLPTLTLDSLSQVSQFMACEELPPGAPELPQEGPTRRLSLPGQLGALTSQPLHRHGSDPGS
Sequence of CYP3A4 (P08684 whole entry): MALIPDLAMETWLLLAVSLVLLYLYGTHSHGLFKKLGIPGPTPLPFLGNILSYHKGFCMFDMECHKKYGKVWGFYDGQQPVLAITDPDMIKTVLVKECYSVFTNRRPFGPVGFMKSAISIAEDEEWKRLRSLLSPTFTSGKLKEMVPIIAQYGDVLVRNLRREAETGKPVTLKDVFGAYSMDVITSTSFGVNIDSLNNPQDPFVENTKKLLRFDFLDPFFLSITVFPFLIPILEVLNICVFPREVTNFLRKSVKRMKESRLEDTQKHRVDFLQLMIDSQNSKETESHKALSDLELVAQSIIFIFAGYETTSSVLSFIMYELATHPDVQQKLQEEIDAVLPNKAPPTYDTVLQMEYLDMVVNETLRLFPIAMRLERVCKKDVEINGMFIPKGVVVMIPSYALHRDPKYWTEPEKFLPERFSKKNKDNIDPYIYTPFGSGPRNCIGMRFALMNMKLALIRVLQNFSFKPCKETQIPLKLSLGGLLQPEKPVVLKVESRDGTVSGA
Sequence of CYP2C9 (P11712 whole entry): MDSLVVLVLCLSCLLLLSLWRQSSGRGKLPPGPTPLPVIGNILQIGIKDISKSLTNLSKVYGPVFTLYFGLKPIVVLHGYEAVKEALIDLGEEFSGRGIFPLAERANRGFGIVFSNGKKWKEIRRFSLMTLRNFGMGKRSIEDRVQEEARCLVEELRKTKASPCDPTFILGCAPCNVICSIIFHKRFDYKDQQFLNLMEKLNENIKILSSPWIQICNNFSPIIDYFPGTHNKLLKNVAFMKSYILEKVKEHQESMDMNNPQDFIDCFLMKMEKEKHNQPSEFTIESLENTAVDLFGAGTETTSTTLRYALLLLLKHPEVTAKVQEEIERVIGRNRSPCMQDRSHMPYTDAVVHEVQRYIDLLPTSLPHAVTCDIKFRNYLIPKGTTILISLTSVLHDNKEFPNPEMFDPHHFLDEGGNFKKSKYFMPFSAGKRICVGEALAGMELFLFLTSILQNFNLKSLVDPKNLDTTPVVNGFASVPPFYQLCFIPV
Sequence of CYP2C19 (P33261 whole entry): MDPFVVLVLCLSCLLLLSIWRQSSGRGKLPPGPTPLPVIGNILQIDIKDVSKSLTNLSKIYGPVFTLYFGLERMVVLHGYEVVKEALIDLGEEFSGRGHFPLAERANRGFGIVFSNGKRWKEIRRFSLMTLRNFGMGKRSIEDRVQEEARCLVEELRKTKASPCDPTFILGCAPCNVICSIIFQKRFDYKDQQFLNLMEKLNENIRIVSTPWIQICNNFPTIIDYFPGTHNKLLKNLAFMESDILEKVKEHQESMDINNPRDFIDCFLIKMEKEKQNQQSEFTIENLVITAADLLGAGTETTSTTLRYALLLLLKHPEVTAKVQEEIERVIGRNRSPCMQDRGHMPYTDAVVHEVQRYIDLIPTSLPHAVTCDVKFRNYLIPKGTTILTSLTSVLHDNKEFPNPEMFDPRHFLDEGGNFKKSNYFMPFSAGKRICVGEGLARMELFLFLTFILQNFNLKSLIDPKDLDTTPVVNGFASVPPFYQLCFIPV

Row | SMILES | activity at 0.25 h [1] [%] | IC50 [2] [nM] | activity at 0.25 h [3] [%] | activity at 0.25 h [4] [%] | activity at 0.25 h [5] [%] | Activity [13] | inhibition [20] [%] | inhibition [21] [%] | also measured
1 | CC(C)Cc1cc(CNC(=O)C2C3CN(Cc4ccccc4)CC32)nn1-c1ccccc1 (stereo not given) | 30.3 | 1430 | 118 | 102 | 56.2 | – | – | – | –
2 | CC(C)Cc1cc(CNC(=O)C2C3CN(C(=O)c4ccccc4)CC32)nn1-c1ccccc1 (stereo not given) | 60.8 | – | 64.6 | 74.6 | 94 | inactive | – | – | MRT [6]: 18.2 min; bioavailability [7]: 7.6%; AUC(0-t) [8]: 273 ng·h/mL; clearance [9]: 43.8 mL/min/kg; Tmax [10]: 26 min; Cmax [11]: 280 ng/mL; AUC(0-inf) [12]: 3860 ng·h/mL; fold change (FC) [14]: 2; AUC(0-t) [15]: 3850 ng·h/mL; Kp at 2 h [16]: 0.29; AUC(0-inf) [17]: 294 ng·h/mL; Kp at 2 h [18]: 0.12
3 | CC(C)Cc1cc(C(=O)NCC2C3CN(CCC(C)(C)C)CC23)nn1-c1ccccc1 (stereo not given) | 84.2 | – | 87.1 | 130 | 55.9 | – | – | – | –
4 | CC(C)(C)CCN1CC2C(CNC(=O)c3cc(Cl)cc(Cl)c3)C2C1 (stereo not given) | – | – | – | – | – | – | – | – | IC50 [19]: 310 nM
5 | CN(CCCc1nc2ccccc2[nH]1)C(=O)C1C2CN(CCc3ccc(C(F)(F)F)cc3)CC21 (stereo not given) | 42.3 | – | 51.4 | 61.4 | 27.7 | – | 49.2 | 58.7 | remaining at 0.5 h [22]: 76.9%
6 | CC(C)Cc1cc(CNC(=O)C2C3CN(CCC(C)(C)C)CC32)nn1-c1ccccc1 (stereo not given) | 101 | 2600 | 72.8 | 82.3 | 126 | Active | – | – | fold change (FC) [14]: 3
7 | NCC1(CC(=O)O)CCCCC1 | – | – | – | – | – | inactive | – | – | –
8 | CC(C)Cc1cc(CNC(=O)C2C3CN(CCc4ccc(C(F)(F)F)cc4)CC32)nn1-c1ccccc1 (stereo not given) | – | – | – | – | – | – | 60.5 | 64.6 | –
9 | CC(C)Cc1cc(CNC(=O)C2C3CN(C(=O)Cc4ccccc4)CC32)nn1-c1ccccc1 (stereo not given) | 65.5 | 20800 | 24.8 | 80.4 | 83 | – | 81 | 89.9 | IC50 [23]: 2730 nM; inhibition [24]: 60.6%; IC50 [25]: 2500 nM; remaining at 0.5 h [22]: 57.8%
